These results are taken from ChEMBL document CHEMBL1145444, “Mechanism-based thrombin inhibitors: design, synthesis, and molecular docking of a new selective 2-oxo-2H-1-benzopyran derivative” (J Med Chem, 2007).

Molecules are shown by their SMILES.

Assay [1] has as its target Prothrombin (Homo sapiens) (UniProt P00734). The assay is described as follows: Inhibition of thrombin assessed as residual activity at 100 uM after 10 min. An outline of the steps:
(§1)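 Isolated, purified thrombin was incubated with inhibitor for 10 min, then its proteolytic activity was measured. Screening used 100 µM inhibitor, with lower concentrations for potent compounds. Values are reported as percentage of residual enzyme activity.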

The species entered for assay [2] is Homo sapiens. The assay can be described thus: Selectivity for thrombin over alpha chymotrypsin. In a few lines:
(§2)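 Inactivation rate constant (k_i) and K_I were determined by one of two methods depending on the protease. In the progress-curve method, inhibitor competes with a chromogenic substrate. In the preincubation method, enzyme and inhibitor are incubated first and remaining activity is sampled at regular time intervals. k_i/K_I serves as the potency index, and selectivity is taken as the ratio of k_i/K_I between proteases.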

Assay [3] addresses Prothrombin (Homo sapiens) (UniProt P00734). The assay can be described thus: Ratio of kcat for thrombin to Ki for thrombin. An outline of the steps: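 Partition ratio is the ratio of product released per inactivation event, calculated as k_cat/k_i, on thrombin.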
Assay [4] shares this target. The assay is described as follows: Inhibition of thrombin assessed as residual activity at 2 uM after 10 min. In a few lines:
as §1

The target is the same in assay [5]. The assay can be described thus: Inhibition of thrombin assessed as residual activity at 10 uM after 10 min. An outline of the steps:
as §1

Assay [6] has the same target. The assay can be described thus: Ratio of Ki for thrombin to K(inactivation) for thrombin. An outline of the steps:
as §2

The species named for assay [7] is Homo sapiens. The assay is described as follows: Ratio of Ki for alpha chymotrypsin to K(inactivation) for alpha chymotrypsin. An outline of the steps:
as §2

For the compound `Nc1ccc(Cl)cc1OC(=O)c1cc2cc(CCl)ccc2oc1=O`, in assay [1], the Activity is 60%. On to `O=C(Oc1cccc(Cl)c1)c1cc2cc(Oc3ccccc3)ccc2oc1=O`, for which, in assay [1], the Activity was 90%. In the case of `O=C(Oc1cc(Cl)ccc1Cl)c1cc2cc(Oc3ccccc3)ccc2oc1=O`, the Activity in assay [1] came to 94%.

For the compound `O=C(Oc1cccc(Cl)c1)c1cc2cc(CCl)ccc2oc1=O`, the Ratio in assay [2] worked out at 0.01. Moreover, the partition ratio kcat/ki in assay [3] amounted to 2.8. Regarding `O=C(Nc1cc(Cl)ccc1O)c1cc2cc(CCl)ccc2oc1=O`, the Activity in assay [1] was found to be 110%. The same measure, in the same setting: as for `O=C(OCc1cc(Cl)ccc1O)c1cc2cc(CCl)ccc2oc1=O`, the figure is 101%; as for `CCOC(=O)COc1ccc(Cl)cc1COC(=O)c1cc2cc(CCl)ccc2oc1=O`, 95%.

Consider `O=C(Oc1cc(Cl)ccc1Cl)c1cc2cc(CCl)ccc2oc1=O`, for which the Ratio in assay [2] is 0.13. Further, the partition ratio kcat/ki in assay [3] was determined as 1.8.

As to `O=C(OCc1cc(Cl)ccc1Cl)c1cc2cc(CCl)ccc2oc1=O`, in assay [1], the Activity is 103%. As to `CCNC(=O)COc1ccc(Cl)cc1OC(=O)c1cc2cc(CCl)ccc2oc1=O`, the values for the Activity in assay [4] and in assay [5] were 11% and 3%, respectively. For the same compound, the Ratio in assay [2] stood at 5; in assay [6], 3460 M⁻¹ s⁻¹; in assay [7], 755 M⁻¹ s⁻¹. The partition ratio kcat/ki in assay [3] was 13.5.

`O=C(Nc1cc(Cl)ccc1Cl)c1cc2cc(CCl)ccc2oc1=O`: in assay [1], the Activity amounted to 91%.
